How the values were obtained:
CCRF-CEM = assay: Antitumor activity against human CCRF-CEM cells assessed as growth inhibition at 10 uM relative to control; assay type: functional; conditions: read-out: GI
Summary of the method: (§1)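 After drug addition, plates were incubated 48 h at 37 °C under 5% CO2. Adherent cells were fixed with cold TCA (10% final, 60 min, 4 °C) and suspension cells with 16% final TCA. Staining used 0.4% SRB in 1% acetic acid, solubilized in 10 mM trizma, read at A515. Percent growth was calculated from time-zero, control and treated absorbances.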

K562 = assay: Antitumor activity against human K562 cells assessed as growth inhibition at 10 uM relative to control; assay type: functional; conditions: read-out: GI; summary of the method: as §1
MOLT-4 = assay: Antitumor activity against human MOLT-4 cells assessed as growth inhibition at 10 uM relative to control; assay type: functional; conditions: read-out: GI; summary of the method: as §1
A549 = assay: Antitumor activity against human A549 cells assessed as growth inhibition at 10 uM relative to control; assay type: functional; conditions: read-out: GI; summary of the method: as §1
HCT-15 = assay: Antitumor activity against human HCT-15 cells assessed as growth inhibition at 10 uM relative to control; assay type: functional; conditions: read-out: GI; summary of the method: as §1
LOX IMVI = assay: Antitumor activity against human LOX IMVI cells assessed as growth inhibition at 10 uM relative to control; assay type: functional; conditions: read-out: GI; summary of the method: as §1
OVCAR-3 = assay: Antitumor activity against human OVCAR-3 cells assessed as growth inhibition at 10 uM relative to control; assay type: functional; conditions: read-out: GI; summary of the method: as §1
OVCAR-8 = assay: Antitumor activity against human OVCAR-8 cells assessed as growth inhibition at 10 uM relative to control; assay type: functional; conditions: read-out: GI; summary of the method: as §1
ACHN = assay: Antitumor activity against human ACHN cells assessed as growth inhibition at 10 uM relative to control; assay type: functional; conditions: read-out: GI; summary of the method: as §1
PC-3 = assay: Antitumor activity against human PC-3 cells assessed as growth inhibition at 10 uM relative to control; assay type: functional; conditions: read-out: GI; summary of the method: as §1
DU-145 = assay: Antitumor activity against human DU-145 cells assessed as growth inhibition at 10 uM relative to control; assay type: functional; conditions: read-out: GI; summary of the method: as §1
MCF7 = assay: Antitumor activity against human MCF7 cells assessed as growth inhibition at 10 uM relative to control; assay type: functional; conditions: read-out: GI; summary of the method: as §1
BT-549 = assay: Antitumor activity against human BT-549 cells assessed as growth inhibition at 10 uM relative to control; assay type: functional; conditions: read-out: GI; summary of the method: as §1
MDA-MB-468 = assay: Antitumor activity against human MDA-MB-468 cells assessed as growth inhibition at 10 uM relative to control; assay type: functional; conditions: read-out: GI; summary of the method: as §1
[1] = Cytotoxicity against human PCS-800-011 cells assessed as inhibition of cell growth by MTT assay; assay type: toxicity, cell-based
[2] = molecular target: Phosphatidylinositol 4,5-bisphosphate 3-kinase catalytic subunit alpha isoform (Homo sapiens, UniProt P42336); assay: Inhibition of PI3Kalpha (unknown origin)
Chain of Phosphatidylinositol 4,5-bisphosphate 3-kinase catalytic subunit alpha isoform (P42336 whole entry, canonical isoform): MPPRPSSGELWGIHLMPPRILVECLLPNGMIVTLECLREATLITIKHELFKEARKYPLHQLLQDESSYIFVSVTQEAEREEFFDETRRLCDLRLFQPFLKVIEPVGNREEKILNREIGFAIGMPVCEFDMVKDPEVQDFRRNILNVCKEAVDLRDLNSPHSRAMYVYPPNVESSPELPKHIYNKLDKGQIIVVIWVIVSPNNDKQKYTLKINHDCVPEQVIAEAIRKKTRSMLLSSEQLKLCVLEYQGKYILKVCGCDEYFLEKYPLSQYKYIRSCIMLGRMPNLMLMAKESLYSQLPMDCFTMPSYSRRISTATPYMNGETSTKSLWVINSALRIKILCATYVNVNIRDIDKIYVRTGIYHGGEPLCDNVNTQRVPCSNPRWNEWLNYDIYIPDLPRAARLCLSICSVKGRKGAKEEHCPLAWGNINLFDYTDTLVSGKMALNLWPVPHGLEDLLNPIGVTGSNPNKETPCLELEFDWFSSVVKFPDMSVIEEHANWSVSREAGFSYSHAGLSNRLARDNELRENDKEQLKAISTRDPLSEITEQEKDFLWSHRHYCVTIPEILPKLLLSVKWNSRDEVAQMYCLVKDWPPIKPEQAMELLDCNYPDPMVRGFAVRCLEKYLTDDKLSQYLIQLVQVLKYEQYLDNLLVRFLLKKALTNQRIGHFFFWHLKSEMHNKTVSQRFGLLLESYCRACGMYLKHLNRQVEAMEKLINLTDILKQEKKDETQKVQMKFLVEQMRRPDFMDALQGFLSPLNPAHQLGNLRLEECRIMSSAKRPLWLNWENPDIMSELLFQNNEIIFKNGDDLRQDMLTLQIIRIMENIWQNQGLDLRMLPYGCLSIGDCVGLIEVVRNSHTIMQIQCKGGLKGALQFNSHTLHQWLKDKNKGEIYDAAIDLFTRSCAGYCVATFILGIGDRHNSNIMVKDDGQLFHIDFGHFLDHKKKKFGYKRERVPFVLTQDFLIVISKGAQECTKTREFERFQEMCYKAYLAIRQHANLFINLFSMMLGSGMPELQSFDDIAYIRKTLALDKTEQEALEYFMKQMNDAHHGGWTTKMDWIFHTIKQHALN
Summary of the method: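 Inhibitor preincubated 10 min before PIP2 substrate in kinase reaction buffer (25 µl final), 1 h reaction. Product detected by competition with biotinylated PIP3 for GRP1, with SA-HRP and TMB colour.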

[3] = molecular target: T1, Serine/threonine-protein kinase mTOR (Homo sapiens, UniProt P42345); assay: Inhibition of mTOR (unknown origin) incubated for 1 hr by ELISA analysis
Summary of the method: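 Glutathione-coated plate loaded with mTOR substrate (1 h, room temperature). mTOR with compound in 2X kinase assay buffer, 30 min at 30 °C, then stop solution. Phospho-p70S6K-T389 detected by primary antibody, then HRP conjugate (1 h each), TMB, A450 with 540 or 595 nm reference.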

SR [4] = assay: Induction of cell cycle arrest in human SR cells assessed as accumulation of cells at pre-G phase incubated for 24 hrs by PI staining based flow cytometry analysis (reference value: 1.39%); assay type: functional
SR [5] = assay: Induction of cell cycle arrest in human SR cells assessed as accumulation of cells at G1 phase incubated for 24 hrs by PI staining based flow cytometry analysis (reference value: 53.01%); assay type: functional
SR [6] = assay: Induction of cell cycle arrest in human SR cells assessed as accumulation of cells at G2/M phase incubated for 24 hrs by PI staining based flow cytometry analysis (reference value: 8.57%); assay type: functional
SR [7] = assay: Induction of cell cycle arrest in human SR cells assessed as accumulation of cells at S phase incubated for 24 hrs by PI staining based flow cytometry analysis (reference value: 38.42%); assay type: functional
SR [8] = assay: Induction of cell cycle arrest in human SR cells assessed as cell aggregates incubated for 24 hrs by PI staining based flow cytometry analysis (reference value: 1.47%); assay type: functional
SR [9] = assay: Induction of cell cycle arrest in human SR cells assessed as cell debris incubated for 24 hrs by PI staining based flow cytometry analysis (reference value: 1.93%); assay type: functional
SR [10] = assay: Induction of apoptosis in human SR cells assessed as early apoptotic cells incubated for 24 hrs by AnnexinV-FITC/propidium iodide staining based flow cytometry (Rvb =0.29%); assay type: functional
SR [11] = assay: Induction of apoptosis in human SR cells assessed as late apoptotic cells incubated for 24 hrs by AnnexinV-FITC/propidium iodide staining based flow cytometry (Rvb =0.18%); assay type: functional
SR [12] = assay: Induction of apoptosis in human SR cells assessed as necrotic cells incubated for 24 hrs by AnnexinV-FITC/propidium iodide staining based flow cytometry (Rvb =0.92%); assay type: functional
SR [13] = assay: cells; conditions: Homo sapiens
[14] = molecular target: T1, Serine/threonine-protein kinase mTOR; assay: Inhibition of mTOR in human SR cells by Western blot analysis; assay type: cell-based

Q: With `N#Cc1c(-c2ccc(Cl)cc2)nc(N/N=C/c2cccc(O)c2)nc1N1CCOCC1` as the compound, how does the inhibition of growth at 10 µM (CCRF-CEM) read?
A: 63.8%

Q: What about the inhibition of growth at 10 µM (K562) of the same compound?
A: 54.9%

Q: What about the inhibition of growth at 10 µM (MOLT-4) of the same compound?
A: 60.2%

Q: What about the inhibition of growth at 10 µM (A549) of the same compound?
A: 27.3%

Q: What about the inhibition of growth at 10 µM (HCT-15) of the same compound?
A: 55.3%

Q: And the inhibition of growth at 10 µM (LOX IMVI)?
A: 38.2%

Q: What about the inhibition of growth at 10 µM (OVCAR-3) of the same compound?
A: 22.3%

Q: What about the inhibition of growth at 10 µM (OVCAR-8) of the same compound?
A: 34.6%

Q: What about the inhibition of growth at 10 µM (ACHN) of the same compound?
A: 39.1%

Q: What about the inhibition of growth at 10 µM (PC-3) of the same compound?
A: 36.2%

Q: What about the inhibition of growth at 10 µM (DU-145) of the same compound?
A: 36.6%

Q: And the inhibition of growth at 10 µM (MCF7)?
A: < 39.9%

Q: And the inhibition of growth at 10 µM (BT-549)?
A: 26.9%

Q: And the inhibition of growth at 10 µM (MDA-MB-468)?
A: 12.6%

Q: What about the IC50 [1] of the same compound?
A: 44500 nM

Q: And the IC50 [2]?
A: 1270 nM

Q: What about the IC50 [3] of the same compound?
A: 2850 nM

Q: What about the Activity (SR [4]) of the same compound?
A: 31.4%

Q: What about the Activity (SR [5]) of the same compound?
A: 39.28%

Q: And the Activity (SR [6])?
A: 33.77%

Q: And the Activity (SR [7])?
A: 26.95%

Q: What about the Activity (SR [8]) of the same compound?
A: 1.61%

Q: And the Activity (SR [9])?
A: 2.24%

Q: What about the Activity (SR [10]) of the same compound?
A: 2.61%

Q: What about the Activity (SR [11]) of the same compound?
A: 19.19%

Q: What about the Activity (SR [12]) of the same compound?
A: 9.61%

Q: What about the IC50 (SR [13]) of the same compound?
A: 90 nM

Q: What does the source list for `N#Cc1c(-c2ccc(Cl)cc2)nc(N/N=C/c2cccc(Cl)c2)nc1N1CCOCC1`?
A: inhibition of growth at 10 µM (CCRF-CEM): 27.5%; inhibition of growth at 10 µM (K562): 64.9%; inhibition of growth at 10 µM (MOLT-4): 46.7%; inhibition of growth at 10 µM (A549): 18.1%; inhibition of growth at 10 µM (HCT-15): 64.6%; inhibition of growth at 10 µM (LOX IMVI): 14.5%; inhibition of growth at 10 µM (OVCAR-3): 12.6%; inhibition of growth at 10 µM (OVCAR-8): < 1%; inhibition of growth at 10 µM (ACHN): 25.7%; inhibition of growth at 10 µM (PC-3): 26.5%; inhibition of growth at 10 µM (DU-145): 24%; inhibition of growth at 10 µM (MCF7): < 14.1%; inhibition of growth at 10 µM (BT-549): < 1%; inhibition of growth at 10 µM (MDA-MB-468): 14.9%; IC50 [1]: 17500 nM; IC50 [2]: 170 nM; IC50 [3]: 830 nM; Activity (SR [4]): 44.26%; Activity (SR [5]): 32.95%; Activity (SR [6]): 37.64%; Activity (SR [7]): 29.41%; Activity (SR [8]): 1.51%; Activity (SR [9]): 1.96%; Activity (SR [10]): 3.54%; Activity (SR [11]): 27.96%; Activity (SR [12]): 12.76%; IC50 [14]: 103 nM; IC50 (SR [13]): 100 nM
